Experimental findings from ChEMBL document CHEMBL4376883, “Discovery and Optimization of Small Molecules Targeting the Protein-Protein Interaction of Heat Shock Protein 90 (Hsp90) and Cell Division Cycle 37 as Orally Active Inhibitors for the Treatment of Colorectal Cancer” (J Med Chem, 2020) are described below.

Series [1] can be described thus: Toxicity in human HCT116 cells xenografted BALB/c mouse assessed as body weight loss at 40 to 80 mg/kg, po administered once daily for 21 days measured at 3 days interval during compound dosing. The format is organism-based. Conditions: in vivo. In a few lines:
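BALB/c nude mice (6 weeks old) carried flank HCT116 xenografts (1×10^7 cells with Matrigel, 3:1). Dosing started at mean tumor volume 125 mm³: oral 40 or 80 mg/kg daily for 21 days, vehicle 0.9% saline with 5% DMSO. Body weight was recorded every 3 days; n = 6.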

Series [2] is described as follows: Toxicity in human HCT116 cells xenografted BALB/c mouse assessed as effect on heart at 40 to 80 mg/kg, po administered once daily for 21 days measured post-last dose by H and E staining-based imaging analysis. The format is organism-based. As to conditions: in vivo, 504 h. The gist of the method: (§1)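 Same xenograft model in BALB/c nude mice with oral daily dosing at 40 or 80 mg/kg in 5% DMSO/saline for 21 days. After sacrifice, organs were fixed in 4% formaldehyde, paraffin-embedded, sectioned at 4 μm and H&E-stained for light-microscopy imaging.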
(In general: Xenograft models place foreign cells or tissue in a host animal.)

Series [3] can be described thus: Toxicity in human HCT116 cells xenografted BALB/c mouse assessed as effect on liver at 40 to 80 mg/kg, po administered once daily for 21 days measured post-last dose by H and E staining-based imaging analysis. Conditions: in vivo, 504 h. The format is organism-based. The gist of the method: as §1
Series [4] can be described thus: Toxicity in human HCT116 cells xenografted BALB/c mouse assessed as effect on kidney at 40 to 80 mg/kg, po administered once daily for 21 days measured post-last dose by H and E staining-based imaging analysis. As to conditions: in vivo, 504 h. In kind it is organism-based. In a few lines:
as §1

A short description of series [5]: Toxicity in human HCT116 cells xenografted BALB/c mouse assessed as effect on lung at 40 to 80 mg/kg, po administered once daily for 21 days measured post-last dose by H and E staining-based imaging analysis. As to conditions: in vivo, 504 h. The format is organism-based. In a few lines: as §1
A short description of series [6]: Toxicity in human HCT116 cells xenografted BALB/c mouse assessed as effect on spleen at 40 to 80 mg/kg, po administered once daily for 21 days measured post-last dose by H and E staining-based imaging analysis. The format is organism-based. Conditions: in vivo, 504 h. The gist of the method: as §1
The target of series [7] is T1, Heat shock protein HSP90 (Homo sapiens, UniProt P07900+P08238). The series can be described thus: Inhibition of recombinant full-length HSP90 ATPase activity N-terminal domain (9 to 236 residues) (unknown origin) expressed in Escherichia coli BL21 (DE3) measured after 1 hr by ADP hunter plus assay.
Series [8] deals with Heat shock protein HSP 90-beta/Hsp90 co-chaperone Cdc37 (Homo sapiens) (UniProt P08238+Q16543). The series is described as follows: Inhibition of HSP90-CDC37 protein-protein interaction in human HCT116 cells up to 1 uM measured after 12 hrs by coimmunoprecipitation-based Western blot assay. In kind it is cell-based. In a few lines:
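HCT116 cells grown to ~90% confluence in 10 cm dishes, exposed to compound or DMSO for 12 h, then washed with ice-cold PBS and lysed in RIPA buffer (50 mM Tris, 150 mM NaCl, 1% NP-40, protease inhibitors, pH 7.4) for 1 h on ice. Hsp90 was immunoprecipitated with protein A/G magnetic beads over 3 h. Western blots probed Hsp90, Cdc37 and CDK4.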
On the technique in general: Immunoblotting shows a protein as a band on a membrane.

The target of series [9] is T1, Heat shock protein HSP90. The series can be described thus: Binding affinity to recombinant […] biotinylated-HSP90 N-terminal domain (9 to 236 residues) (unknown origin) expressed in Escherichia coli BL21 (DE3) by biolayer interferometry. The gist of the method: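 Biotinylated Hsp90 (100 µg/mL) loaded onto streptavidin sensors prewetted 10 min in PBS with 0.05% BSA and 0.01% Tween 20. Analyte binding measured at 28 °C. Double reference subtraction applied; data fitted to a 1:1 model with K_D = K_off/K_on.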

Series [10] has as its target T1, Heat shock protein HSP90. The series can be described thus: Binding affinity to recombinant […] HSP90 N-terminal domain (9 to 236 residues) (unknown origin) expressed in Escherichia coli BL21 (DE3) by isothermal calorimetric method. The gist of the method:
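ITC: 50 µM Hsp90 in the cell and 300 µM compound in the syringe, both in 20 mM Tris-HCl, 150 mM NaCl, pH 7.4. Nineteen injections at 180 s intervals with stirring at 1000 rpm.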
(Isothermal titration calorimetry measures the heat released or taken up as one component is titrated into another.)

A further series relates to HCT-116. The series is described as follows: Antiproliferative activity against human HCT116 cells measured after 72 hrs by CCK8 assay. In kind it is functional, cell-based. Conditions: HCT-116, 72 h. In a few lines:
(§2)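 Cells grown in RPMI 1640 with 10% FBS at 37 °C, 5% CO2; STR-authenticated and mycoplasma-checked. Seeded at 3000-5000 cells/well and left 24 h. Serial compound dilutions added for 72 h, with matched DMSO as control. Viability read by CCK8 kit using the standard protocol. IC50 values derived from at least three parallel experiments.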

The subject of another series is A549. The series is described as follows: Antiproliferative activity against human A549 cells measured after 72 hrs by CCK8 assay. The format is functional, cell-based. As to conditions: A549, 72 h. The gist of the method: as §2
The subject of another series is L02. The series can be described thus: Cytotoxicity against human L02 cells measured after 72 hrs by CCK8 assay. The format is functional, cell-based. Conditions: L02, 72 h. The gist of the method: as §2
Series [11] in a line: Distribution coefficient, log D of the compound at pH 7.4 by potentiometric titration method. The format is physicochemical. As to conditions: octanol/water. In a few lines:
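log D at pH 7.4 measured by potentiometric titration on a Gemini Profiler.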

Series [12] in a line: Permeability of the compound at pH 7.4 by PAMPA. The format is ADME. As to conditions: read-out: permeability. In a few lines: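 Permeability coefficient (Pe) was measured at pH 7.4 by double-sink PAMPA.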
The nature of series [13]: Stability of the compound in mouse plasma assessed as parent compound remaining at 1 uM measured immediately by LC-MS/MS analysis. The format is ADME, cell-free. Conditions: read-out: Stability. The gist of the method:
(§3)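 Compound diluted from 10 mM DMSO stock to 1 μM in mouse or human plasma and held at 37 °C in a water bath. Reactions were stopped with acetonitrile at 0, 10, 30, 60 and 90 min. Parent compound was quantified by LC-MS/MS as % remaining.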

Series [14] can be described thus: Stability of the compound in mouse plasma assessed as parent compound remaining at 1 uM measured after 10 mins by LC-MS/MS analysis. In kind it is ADME, cell-free. As to conditions: read-out: Stability. The gist of the method: as §3
Series [15] in a line: Stability of the compound in mouse plasma assessed as parent compound remaining at 1 uM measured after 30 mins by LC-MS/MS analysis. As to conditions: read-out: Stability. The format is ADME, cell-free. In a few lines: as §3
Series [16] is described as follows: Stability of the compound in mouse plasma assessed as parent compound remaining at 1 uM measured after 60 mins by LC-MS/MS analysis. The format is ADME, cell-free. Conditions: read-out: Stability. In a few lines: as §3
The nature of series [17]: Stability of the compound in mouse plasma assessed as parent compound remaining at 1 uM measured after 90 mins by LC-MS/MS analysis. The format is ADME, cell-free. As to conditions: read-out: Stability. In a few lines: as §3
Series [18] in a line: Stability of the compound in human plasma assessed as parent compound remaining at 1 uM measured immediately by LC-MS/MS analysis. As to conditions: read-out: Stability. The format is ADME, cell-free. In a few lines:
as §3

Series [19] in a line: Stability of the compound in human plasma assessed as parent compound remaining at 1 uM measured after 10 mins by LC-MS/MS analysis. The format is ADME, cell-free. Conditions: read-out: Stability. The gist of the method:
as §3

Series [20] is described as follows: Stability of the compound in human plasma assessed as parent compound remaining at 1 uM measured after 30 mins by LC-MS/MS analysis. The format is ADME, cell-free. As to conditions: read-out: Stability. In a few lines:
as §3

Series [21] can be described thus: Stability of the compound in human plasma assessed as parent compound remaining at 1 uM measured after 60 mins by LC-MS/MS analysis. The format is ADME, cell-free. Conditions: read-out: Stability. In a few lines:
as §3

The nature of series [22]: Stability of the compound in human plasma assessed as parent compound remaining at 1 uM measured after 90 mins by LC-MS/MS analysis. Conditions: read-out: Stability. The format is ADME, cell-free. In a few lines: as §3
Series [23] in a line: Half life in human liver microsomes at 10 uM preincubated for 5 mins followed by NADPH addition by LC-MS/MS analysis. In kind it is ADME, Microsome. In a few lines:
(§4)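 Compound at 10 µM preincubated 5 min at 37 °C with human or mouse liver microsomes (0.5 mg/mL) in 100 mM phosphate, pH 7.4. Reaction started with 1 mM NADPH, stopped with cold acetonitrile, centrifuged and analysed by LC-MS/MS.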

Series [24] is described as follows: Clearance in human liver microsomes at 10 uM preincubated for 5 mins followed by NADPH addition by LC-MS/MS analysis. The format is ADME, Microsome. As to conditions: read-out: CLH. In a few lines: as §4
The nature of series [25]: Half life in mouse liver microsomes at 10 uM preincubated for 5 mins followed by NADPH addition by LC-MS/MS analysis. The format is ADME, Microsome. The gist of the method:
as §4

Series [26] is described as follows: Clearance in mouse liver microsomes at 10 uM preincubated for 5 mins followed by NADPH addition by LC-MS/MS analysis. The format is ADME, Microsome. Conditions: read-out: CLH. The gist of the method: as §4

Calls of active or inactive are those of the source. Where only a bound is given, the exact number is not on record here.

`Cc1cc(C)c(S(=O)(=O)N(CC(=O)O)c2ccc(Nc3ccnc(N4CCNCC4)n3)cc2)c(C)c1.Cl`: the Activity result in series [1], in series [2], in series [3], in [4], in series [5] and in [6] was “Non-Toxic” each time.
As a reminder, the IC50 is the concentration at which inhibition is half-maximal. As for `CC(C)c1cc(C(=O)N2Cc3ccc(CN4CCN(C)CC4)cc3C2)c(O)cc1O` [ONALESPIB], at Heat shock protein HSP90 [7], the IC50 was determined as 0.15 µM. Besides, in series [8], the inhibition entry is “inactive”.
The Kd is a measure of binding affinity in units of concentration. One may read the logD as the decadic logarithm of the distribution of all forms, ionised or not, between an organic phase and buffer at a given pH. High values mean higher lipophilicity, low ones lower lipophilicity. In general, half-life refers to the time needed for the level to fall by half in the phase considered. A higher half-life goes with slow loss. With `Cc1cc(C)c(S(=O)(=O)N(CC(=O)O)c2ccc(Nc3ccnc(N4CCCC4)n3)cc2)c(C)c1`, the results for the dissociation constant Kd on Heat shock protein HSP90 [9] and on Heat shock protein HSP90 [10] were 7.41 µM and 7.81 µM, respectively. Besides, the half-maximal inhibitory concentration (IC50) with HCT-116 is 10.2 µM; in the series on A549, 55.7 µM; with L02 it was greater than 50 µM; on Heat shock protein HSP90 [7], greater than 100 µM. Besides, in [11], the logD stood at 1.67. Further, the Papp in [12] came to 70.4 ×10⁻⁶ cm/s. For the same molecule, the remaining at 0 min, 1 µM in series [13] and in series [18] was 100% throughout. Besides, the remaining at 10 min, 1 µM in series [14] came to 100%; in [19], 101%. Further, the remaining at 0.5 h, 1 µM was determined as 86% in series [15] and 92% in [20]. In addition, the remaining at 1 h, 1 µM was found to be 71% in series [16] and 76% in [21]. Also, the figures for the remaining at 1.5 h, 1 µM in series [17] and in [22] were 59% and 62%, respectively. For the same molecule, the half-life at 10 µM amounted to 30.4 min in series [23] and 16.8 min in series [25]. Moreover, the microsomal CLint at 10 µM worked out at 32.6 µL/min/mg in [24] and 59 µL/min/mg in series [26].
As for `Cc1cc(C)c(S(=O)(=O)N(CC(=O)O)c2ccc(Nc3ccnc(N4CCCC4)n3)cc2)c(C)c1.[Cl-].[Na+]`, the Activity result in series [1], in series [2], in series [3], in series [4], in series [5] and in series [6] was “Non-Toxic” each time.
